# Test results from ChEMBL document CHEMBL1828575, “Design, synthesis and antiproliferative activities of biarylolefins based on polyhydroxylated and carbohydrate scaffolds” (Eur J Med Chem, 2011).
# Key:
# Format in all cases: functional
# SN12C = test: Cytotoxicity against human SN12C cells assessed as cellular growth at 10 uM after 48 hrs by SRB assay
# How it was run: (§1)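 NCI-60 panel lines grown in RPMI 1640 with 5% FBS and 2 mM L-glutamine. Plated at 5000–40,000 cells/well and preincubated 24 h at 37 °C, 5% CO₂, with time-zero plates fixed in TCA. Compounds, dissolved in DMSO and diluted in medium, were applied for 48 h. Cells were TCA-fixed (10% final for adherent, 16% for suspension) and stained with 0.4% SRB in 1% acetic acid. Dye was solubilised in 10 mM Tris base and read at 515 nm; growth was expressed as a percentage of untreated control.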
# CCRF-CEM = test: Antitumor activity against human CCRF-CEM cells after 48 hrs by SRB assay
# How it was run: (§2)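 NCI60 panel in RPMI 1640 with 5% FBS and 2 mM L-glutamine. Cells were plated at 5000–40,000/well by doubling time, held 24 h, then time-zero plates were TCA-fixed. Five concentrations (10-fold or half-log dilutions of DMSO stocks) were applied for 48 h at 37 °C, 5% CO2. Cells were fixed with cold TCA (10% final adherent, 16% suspension) and stained with 0.4% SRB. Bound dye was dissolved in 10 mM Tris and read at 515 nm. GI50, TGI and LC50 were calculated per line.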
# NCI-H226 = test: Antitumor activity against human NCI-H226 cells after 48 hrs by SRB assay; settings: NCI-H226, 48 h; how it was run: as §2
# UO-31 [1] = test: Antitumor activity against human UO31 cells after 48 hrs by SRB assay; settings: UO-31, 48 h
# How it was run: (§3)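 NCI60 panel cells grown in RPMI 1640 with 5% FBS and 2 mM L-glutamine, plated at 5000–40,000 cells/well and preincubated 24 h at 37 °C, 5% CO₂. Compound was added from DMSO at five concentrations, 10-fold or 1/2 log dilutions, then incubated 48 h.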
# MDA-MB-231 = test: Cytotoxicity against human MDA-MB-231 cells assessed as cellular growth at 10 uM after 48 hrs by SRB assay; how it was run: as §1
# SNB-75 = test: Antitumor activity against human SNB75 cells after 48 hrs by SRB assay; settings: SNB-75, 48 h; how it was run: as §3
# IGROV-1 = test: Cytotoxicity against human IGROV1 cells assessed as cellular growth at 10 uM after 48 hrs by SRB assay
# How it was run: (§4)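 NCI60 single-dose screen of cells in RPMI 1640 with 5% FBS and 2 mM L-glutamine, preincubated 24 h at 37 °C, 5% CO₂. Cells were then exposed 48 h to compound added from DMSO stock. TCA-fixed, stained with 0.4% SRB in 1% acetic acid, dye solubilised in 10 mM Tris base and read at 515 nm. Growth is given as percent of untreated control.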
# MCF7 = test: Cytotoxicity against human MCF7 cells assessed as cellular growth at 10 uM after 48 hrs by SRB assay; how it was run: as §1
# OVCAR-3 = test: Antitumor activity against human OVCAR3 cells after 48 hrs by SRB assay; settings: OVCAR-3, 48 h; how it was run: as §2
# HCT-116 = test: Antitumor activity against human HCT116 cells after 48 hrs by SRB assay; settings: HCT-116, 48 h; how it was run: as §2
# A549 = test: Cytotoxicity against human A549 cells assessed as cellular growth at 10 uM after 48 hrs by SRB assay; how it was run: as §4
# HCT-15 [2] = test: Cytotoxicity against human HCT15 cells assessed as cellular growth at 10 uM after 48 hrs by SRB assay; how it was run: as §4
# HL-60(TB) = test: Cytotoxicity against human HL-60(TB) cells assessed as cellular growth at 10 uM after 48 hrs by SRB assay
# SK-OV-3 = test: Antitumor activity against human SKOV3 cells after 48 hrs by SRB assay; settings: SK-OV-3, 48 h; how it was run: as §3
# TK-10 = test: Cytotoxicity against human TK10 cells assessed as cellular growth at 10 uM after 48 hrs by SRB assay; how it was run: as §1
# SK-MEL-2 [3] = test: Antitumor activity against human SK-MEL-2 cells after 48 hrs by SRB assay; settings: SK-MEL-2, 48 h; how it was run: as §3
# SR = test: Antitumor activity against human SR cells after 48 hrs by SRB assay; how it was run: as §3
# CAKI-1 = test: Cytotoxicity against human Caki1 cells assessed as cellular growth at 10 uM after 48 hrs by SRB assay; how it was run: as §4
# HCT-15 [4] = test: Antiproliferative activity against human HCT15 cells after 48 hrs by SRB assay; settings: HCT-15, 48 h
# How it was run: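 NCI60 screen: cells grown in RPMI 1640 with 5% FBS and 2 mM L-glutamine, plated at 5000–40,000 cells/well by doubling time, preincubated 24 h at 37 °C with 5% CO2. Compounds were diluted from DMSO stocks and given for 48 h, at five concentrations for dose response. A time-zero plate was TCA-fixed. Cells were TCA-fixed, stained with 0.4% SRB and read at 515 nm, with growth expressed relative to untreated controls.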
# SK-MEL-2 [5] = test: Cytotoxicity against human SK-MEL-2 cells assessed as cellular growth at 10 uM after 48 hrs by SRB assay; how it was run: as §1
# Malme-3M = test: Cytotoxicity against human MALME-3M cells assessed as cellular growth at 10 uM after 48 hrs by SRB assay; how it was run: as §1
# UO-31 [6] = test: Cytotoxicity against human UO31 cells assessed as cellular growth at 10 uM after 48 hrs by SRB assay; how it was run: as §1
# [7] = read-out: LC50 (the source's name)
# [8] = read-out: pLC50 (the source's name) (converted)
structure (smiles),measurement,setting,value
COc1cc(/C(=C2\O[C@@H]([C@H]3COC(C)(C)O3)[C@H]3OC(C)(C)O[C@@H]23)c2ccc3ccccc3c2)cc(OC)c1OC,Activity,SN12C,24.83%
same,GI50,CCRF-CEM; read-out: GI50,48.3 µM
same,CC50,CCRF-CEM; [7],> 100 µM
same,TGI,CCRF-CEM; read-out: TGI,> 100 µM
same,GI50,CCRF-CEM; read-out: pGI50 (converted),47.9 µM
same,CC50,CCRF-CEM; [8],> 100 µM
same,TGI,CCRF-CEM; read-out: pTGI,> 100 µM
same,GI50,NCI-H226; read-out: GI50,3.49 µM
same,CC50,NCI-H226; [7],> 100 µM
same,TGI,NCI-H226; read-out: TGI,60 µM
same,GI50,NCI-H226; read-out: pGI50 (converted),3.47 µM
same,CC50,NCI-H226; [8],> 100 µM
same,TGI,NCI-H226; read-out: pTGI (converted),60.3 µM
same,GI50,UO-31 [1]; read-out: GI50,3.47 µM
same,CC50,UO-31 [1]; [7],> 100 µM
same,TGI,UO-31 [1]; read-out: TGI,> 100 µM
same,GI50,UO-31 [1]; read-out: pGI50 (converted),3.47 µM
same,CC50,UO-31 [1]; [8],> 100 µM
same,TGI,UO-31 [1]; read-out: pTGI (converted),> 100 µM
same,Activity,MDA-MB-231,13.6%
same,GI50,SNB-75,2.89 µM
same,TGI,SNB-75,7.44 µM
same,CC50,SNB-75; [7],> 100 µM
same,Activity,IGROV-1,-21.44%
same,Activity,MCF7,22.8%
same,GI50,OVCAR-3,2.39 µM
same,TGI,OVCAR-3,5.67 µM
same,CC50,OVCAR-3; [7],21.7 µM
same,GI50,HCT-116,2.51 µM
same,LC50 (concentration giving 50% net cell kill),HCT-116,20.6 µM
same,TGI,HCT-116,5.7 µM
same,Activity,A549,-9.4%
same,Activity,HCT-15 [2],59.71%
same,Activity,HL-60(TB),59.17%
same,GI50,SK-OV-3; read-out: GI50,4.37 µM
same,CC50,SK-OV-3; [7],> 100 µM
same,TGI,SK-OV-3; read-out: TGI,> 100 µM
same,GI50,SK-OV-3; read-out: pGI50 (converted),17.8 µM
same,CC50,SK-OV-3; [8],> 100 µM
same,TGI,SK-OV-3; read-out: pTGI (converted),> 100 µM
same,Activity,TK-10,22.74%
same,GI50,SK-MEL-2 [3],1.53 µM
same,TGI,SK-MEL-2 [3],4.12 µM
same,CC50,SK-MEL-2 [3]; [7],24.1 µM
same,GI50,SR; read-out: GI50,> 100 µM
same,CC50,SR; [7],> 100 µM
same,TGI,SR; read-out: TGI,> 100 µM
same,GI50,SR; read-out: pGI50 (converted),100 µM
same,CC50,SR; [8],> 100 µM
same,TGI,SR; read-out: pTGI,> 100 µM
same,Activity,CAKI-1,38.73%
same,CC50,HCT-15 [4]; [7],> 100 µM
same,CC50,HCT-15 [4]; [8],> 100 µM
same,Activity,SK-MEL-2 [5],-49.67%
same,Activity,Malme-3M,-25.39%
same,Activity,UO-31 [6],46.81%
